Test [1] concerns the target T1, Aurora kinase A (Homo sapiens) (UniProt O14965).
T1 sequence (whole entry): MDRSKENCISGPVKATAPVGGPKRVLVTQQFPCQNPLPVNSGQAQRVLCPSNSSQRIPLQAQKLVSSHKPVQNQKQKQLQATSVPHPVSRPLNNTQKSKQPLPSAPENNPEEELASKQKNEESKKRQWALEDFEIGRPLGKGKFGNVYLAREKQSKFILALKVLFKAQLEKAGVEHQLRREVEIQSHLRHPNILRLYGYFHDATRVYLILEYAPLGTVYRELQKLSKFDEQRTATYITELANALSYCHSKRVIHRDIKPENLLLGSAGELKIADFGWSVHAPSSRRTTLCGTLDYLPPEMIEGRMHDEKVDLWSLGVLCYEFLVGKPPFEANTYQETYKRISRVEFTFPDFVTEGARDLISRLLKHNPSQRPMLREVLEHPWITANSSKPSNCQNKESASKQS
Put plainly: Inhibition of AURA (unknown origin) at 30 uM by microfluidic mobility shift assay relative to control. The procedure, abridged:
(§1)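 Single-point screen in a 24-enzyme kinase panel using a microfluidic assay. Each compound was tested at […] with ATP at roughly the Km for each enzyme. The pan-AGC inhibitor H-89 served as an internal control on every plate.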

In test [2] the target is Tyrosine-protein kinase Lck (Homo sapiens, UniProt P06239). Description: Inhibition of LCK (unknown origin) at 30 uM by microfluidic mobility shift assay relative to control. The procedure, abridged:
as §1

In test [3] the target is Tyrosine-protein kinase Lyn (Homo sapiens, UniProt P07948). Description: Inhibition of LYN (unknown origin) at 30 uM by microfluidic mobility shift assay relative to control. The procedure, abridged:
as §1

For test [4], the target named is Insulin receptor (Homo sapiens) (UniProt P06213). Put plainly: Inhibition of INSR (unknown origin) at 30 uM by microfluidic mobility shift assay relative to control. The procedure, abridged:
as §1

Test [5] addresses Tyrosine-protein kinase ABL1 (Homo sapiens, UniProt P00519). Description: Inhibition of ABL (unknown origin) at 30 uM by microfluidic mobility shift assay relative to control. The procedure, abridged:
as §1

For test [6], the target named is Mitogen-activated protein kinase 14 (Homo sapiens) (UniProt Q16539). Put plainly: Inhibition of p38alpha (unknown origin) at 30 uM by microfluidic mobility shift assay relative to control. The procedure, abridged: as §1
Mitogen-activated protein kinase 14 (Homo sapiens), sequence (Q16539 whole entry): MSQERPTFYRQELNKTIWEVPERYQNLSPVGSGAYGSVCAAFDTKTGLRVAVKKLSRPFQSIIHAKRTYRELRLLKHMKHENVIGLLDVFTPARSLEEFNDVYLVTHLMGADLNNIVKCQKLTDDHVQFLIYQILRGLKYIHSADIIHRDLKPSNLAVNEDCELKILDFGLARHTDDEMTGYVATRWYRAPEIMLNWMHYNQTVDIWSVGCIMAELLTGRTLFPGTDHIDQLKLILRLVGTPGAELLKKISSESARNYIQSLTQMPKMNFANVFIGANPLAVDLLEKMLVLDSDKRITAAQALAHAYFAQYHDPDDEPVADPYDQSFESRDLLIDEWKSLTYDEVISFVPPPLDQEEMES
Test [7] has as its target Glycogen synthase kinase-3 beta (Homo sapiens, UniProt P49841). Put plainly: Inhibition of GSK3beta (unknown origin) at 30 uM by microfluidic mobility shift assay relative to control. The procedure, abridged: as §1
The target in test [8] is Mitogen-activated protein kinase 1 (Homo sapiens, UniProt P28482). Description: Inhibition of ERK2 (unknown origin) at 30 uM by microfluidic mobility shift assay relative to control. The procedure, abridged:
as §1

Test [9] has as its target Mitogen-activated protein kinase 3 (Homo sapiens, UniProt P27361). Put plainly: Inhibition of ERK1 (unknown origin) at 30 uM by microfluidic mobility shift assay relative to control. The procedure, abridged:
as §1

Test [10] has as its target Serine/threonine-protein kinase Chk2 (Homo sapiens, UniProt O96017). Description: Inhibition of CHK2 (unknown origin) at 30 uM by microfluidic mobility shift assay relative to control. The procedure, abridged: as §1
Test [11] has as its target T2, Serine/threonine-protein kinase Chk1 (Homo sapiens) (UniProt O14757).
T2 sequence (whole entry): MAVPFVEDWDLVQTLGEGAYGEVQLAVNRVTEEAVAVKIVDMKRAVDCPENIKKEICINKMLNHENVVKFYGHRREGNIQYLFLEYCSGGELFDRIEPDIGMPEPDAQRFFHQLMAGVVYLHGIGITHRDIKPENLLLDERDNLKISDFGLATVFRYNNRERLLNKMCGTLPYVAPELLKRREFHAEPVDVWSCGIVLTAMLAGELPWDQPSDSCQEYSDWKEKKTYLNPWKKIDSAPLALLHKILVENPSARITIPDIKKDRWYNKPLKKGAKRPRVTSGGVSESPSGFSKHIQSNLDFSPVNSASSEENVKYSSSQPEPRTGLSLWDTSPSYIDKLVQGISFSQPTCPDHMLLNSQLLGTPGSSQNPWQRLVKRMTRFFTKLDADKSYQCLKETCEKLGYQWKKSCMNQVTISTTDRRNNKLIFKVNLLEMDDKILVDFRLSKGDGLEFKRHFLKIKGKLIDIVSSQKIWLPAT
Description: Inhibition of CHK1 (unknown origin) at 30 uM by microfluidic mobility shift assay relative to control. The procedure, abridged:
as §1

For test [12], the target named is T3, Serine/threonine-protein kinase D2 (Homo sapiens) (UniProt Q9BZL6).
T3 sequence (whole entry): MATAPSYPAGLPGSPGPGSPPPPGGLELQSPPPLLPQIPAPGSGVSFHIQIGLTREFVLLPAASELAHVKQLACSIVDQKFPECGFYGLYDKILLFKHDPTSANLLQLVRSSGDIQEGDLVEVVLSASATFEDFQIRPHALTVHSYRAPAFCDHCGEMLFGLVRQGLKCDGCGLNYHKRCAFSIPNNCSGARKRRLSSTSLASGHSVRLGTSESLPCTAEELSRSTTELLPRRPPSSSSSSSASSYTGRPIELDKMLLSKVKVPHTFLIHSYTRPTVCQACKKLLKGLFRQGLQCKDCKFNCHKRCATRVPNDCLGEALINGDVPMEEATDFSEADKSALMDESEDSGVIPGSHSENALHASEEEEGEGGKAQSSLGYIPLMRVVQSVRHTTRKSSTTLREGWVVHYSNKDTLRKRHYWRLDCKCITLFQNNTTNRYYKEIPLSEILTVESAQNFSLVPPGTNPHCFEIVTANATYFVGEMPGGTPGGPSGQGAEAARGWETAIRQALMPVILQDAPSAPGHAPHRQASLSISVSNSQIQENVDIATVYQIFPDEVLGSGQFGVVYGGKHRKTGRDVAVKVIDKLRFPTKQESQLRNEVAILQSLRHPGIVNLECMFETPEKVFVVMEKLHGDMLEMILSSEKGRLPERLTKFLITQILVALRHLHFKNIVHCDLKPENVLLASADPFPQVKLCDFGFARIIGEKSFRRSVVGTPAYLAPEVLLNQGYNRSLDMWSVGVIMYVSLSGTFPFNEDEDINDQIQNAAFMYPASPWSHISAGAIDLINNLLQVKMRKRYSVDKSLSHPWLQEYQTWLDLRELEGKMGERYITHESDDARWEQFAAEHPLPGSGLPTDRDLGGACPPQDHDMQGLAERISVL
Put plainly: Inhibition of PKD2 (unknown origin) at 30 uM by microfluidic mobility shift assay relative to control. The procedure, abridged: as §1

Test [13] addresses MAP kinase-activated protein kinase 2 (Homo sapiens) (UniProt P49137). Put plainly: Inhibition of MK2 (unknown origin) at 30 uM by microfluidic mobility shift assay relative to control. The procedure, abridged:
as §1

The target of test [14] is Ribosomal protein S6 kinase alpha-5 (Homo sapiens, UniProt O75582). Put plainly: Inhibition of MSK1 (unknown origin) at 30 uM by microfluidic mobility shift assay relative to control. The procedure, abridged:
as §1

A further test is filed under the species Homo sapiens. Description: Inhibition of PKA (unknown origin) at 30 uM by microfluidic mobility shift assay relative to control. The procedure, abridged: as §1
The target in test [15] is RAC-alpha serine/threonine-protein kinase (Homo sapiens, UniProt P31749). Put plainly: Inhibition of AKT1 (unknown origin) at 30 uM by microfluidic mobility shift assay relative to control. The procedure, abridged: as §1
RAC-alpha serine/threonine-protein kinase, sequence (P31749 whole entry): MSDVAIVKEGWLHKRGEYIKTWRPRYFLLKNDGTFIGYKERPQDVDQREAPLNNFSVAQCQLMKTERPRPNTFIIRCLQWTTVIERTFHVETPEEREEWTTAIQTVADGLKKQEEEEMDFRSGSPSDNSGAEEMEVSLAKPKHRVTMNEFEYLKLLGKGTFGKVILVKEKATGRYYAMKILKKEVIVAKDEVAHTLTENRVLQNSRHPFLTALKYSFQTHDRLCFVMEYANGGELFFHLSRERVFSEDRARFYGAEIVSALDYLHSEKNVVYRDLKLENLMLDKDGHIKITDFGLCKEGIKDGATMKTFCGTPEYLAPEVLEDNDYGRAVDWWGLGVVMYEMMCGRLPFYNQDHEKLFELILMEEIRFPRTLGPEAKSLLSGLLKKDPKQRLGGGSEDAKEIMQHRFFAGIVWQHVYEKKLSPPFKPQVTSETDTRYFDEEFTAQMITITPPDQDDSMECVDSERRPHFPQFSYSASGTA

MAP kinase-activated protein kinase 2 (Homo sapiens), sequence (P49137 whole entry, looked up): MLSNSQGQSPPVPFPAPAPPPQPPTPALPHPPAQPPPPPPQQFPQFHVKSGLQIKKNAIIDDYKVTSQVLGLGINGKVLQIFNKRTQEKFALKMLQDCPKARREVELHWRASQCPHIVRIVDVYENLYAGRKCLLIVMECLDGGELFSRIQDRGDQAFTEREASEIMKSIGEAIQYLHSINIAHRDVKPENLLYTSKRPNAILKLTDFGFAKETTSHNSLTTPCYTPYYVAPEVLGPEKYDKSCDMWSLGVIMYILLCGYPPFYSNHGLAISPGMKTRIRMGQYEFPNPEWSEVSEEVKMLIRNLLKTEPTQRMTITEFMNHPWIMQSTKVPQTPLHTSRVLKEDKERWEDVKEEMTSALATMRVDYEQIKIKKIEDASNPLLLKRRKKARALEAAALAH
Serine/threonine-protein kinase Chk2, sequence (O96017 whole entry): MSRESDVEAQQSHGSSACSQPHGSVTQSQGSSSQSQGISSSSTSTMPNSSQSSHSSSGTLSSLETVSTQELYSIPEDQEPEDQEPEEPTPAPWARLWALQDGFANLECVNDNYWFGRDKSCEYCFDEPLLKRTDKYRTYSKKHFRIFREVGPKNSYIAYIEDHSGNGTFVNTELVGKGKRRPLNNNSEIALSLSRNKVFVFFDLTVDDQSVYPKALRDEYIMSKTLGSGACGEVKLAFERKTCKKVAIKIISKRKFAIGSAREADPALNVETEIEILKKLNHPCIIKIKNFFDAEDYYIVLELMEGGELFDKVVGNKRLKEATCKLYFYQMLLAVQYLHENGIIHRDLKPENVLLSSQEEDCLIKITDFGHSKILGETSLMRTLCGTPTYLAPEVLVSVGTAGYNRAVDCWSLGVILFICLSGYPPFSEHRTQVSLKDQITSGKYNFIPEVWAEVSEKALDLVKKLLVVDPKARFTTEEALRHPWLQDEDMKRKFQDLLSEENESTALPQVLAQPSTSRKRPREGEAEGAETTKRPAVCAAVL
Mitogen-activated protein kinase 3, sequence (P27361 whole entry): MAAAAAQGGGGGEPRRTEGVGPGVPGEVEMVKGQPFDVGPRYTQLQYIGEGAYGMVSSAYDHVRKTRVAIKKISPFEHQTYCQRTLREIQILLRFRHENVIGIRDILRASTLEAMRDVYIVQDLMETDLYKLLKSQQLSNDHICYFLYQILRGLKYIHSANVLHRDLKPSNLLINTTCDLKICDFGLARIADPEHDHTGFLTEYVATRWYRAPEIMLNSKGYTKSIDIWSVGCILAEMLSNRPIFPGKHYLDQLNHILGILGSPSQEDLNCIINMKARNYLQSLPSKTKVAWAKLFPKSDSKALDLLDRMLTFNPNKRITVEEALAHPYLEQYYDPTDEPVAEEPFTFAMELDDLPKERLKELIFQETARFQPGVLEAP
Tyrosine-protein kinase ABL1, sequence (P00519 whole entry): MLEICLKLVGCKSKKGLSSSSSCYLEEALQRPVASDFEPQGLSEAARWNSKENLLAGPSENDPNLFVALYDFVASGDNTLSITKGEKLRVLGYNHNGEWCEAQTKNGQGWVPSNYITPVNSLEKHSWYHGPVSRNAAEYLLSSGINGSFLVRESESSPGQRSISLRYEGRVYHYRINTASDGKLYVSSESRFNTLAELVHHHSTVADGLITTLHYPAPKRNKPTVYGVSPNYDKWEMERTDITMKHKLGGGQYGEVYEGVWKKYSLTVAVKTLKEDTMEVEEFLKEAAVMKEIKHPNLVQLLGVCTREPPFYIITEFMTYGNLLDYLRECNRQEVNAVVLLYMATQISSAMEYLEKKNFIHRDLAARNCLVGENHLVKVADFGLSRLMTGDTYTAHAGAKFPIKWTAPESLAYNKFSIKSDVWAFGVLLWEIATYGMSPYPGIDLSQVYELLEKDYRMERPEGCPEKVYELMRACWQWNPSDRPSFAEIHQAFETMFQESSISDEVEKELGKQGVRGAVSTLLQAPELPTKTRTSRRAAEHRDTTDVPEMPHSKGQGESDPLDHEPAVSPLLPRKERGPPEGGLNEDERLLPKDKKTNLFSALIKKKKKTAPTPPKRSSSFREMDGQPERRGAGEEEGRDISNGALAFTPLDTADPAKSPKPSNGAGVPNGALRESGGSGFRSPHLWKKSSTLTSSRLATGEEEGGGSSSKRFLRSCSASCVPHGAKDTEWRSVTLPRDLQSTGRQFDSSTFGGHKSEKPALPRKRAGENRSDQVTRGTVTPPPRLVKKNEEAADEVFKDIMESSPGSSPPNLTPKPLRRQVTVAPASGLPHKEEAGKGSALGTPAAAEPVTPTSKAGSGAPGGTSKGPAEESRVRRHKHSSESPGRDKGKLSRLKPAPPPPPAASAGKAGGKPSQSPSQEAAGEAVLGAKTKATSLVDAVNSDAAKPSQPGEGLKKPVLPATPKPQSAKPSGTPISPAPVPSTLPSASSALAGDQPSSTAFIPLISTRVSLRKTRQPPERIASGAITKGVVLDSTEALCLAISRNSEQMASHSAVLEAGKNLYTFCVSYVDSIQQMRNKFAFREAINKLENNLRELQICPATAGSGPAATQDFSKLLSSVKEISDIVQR
Insulin receptor (Homo sapiens), sequence (P06213 28-758 limits assumed): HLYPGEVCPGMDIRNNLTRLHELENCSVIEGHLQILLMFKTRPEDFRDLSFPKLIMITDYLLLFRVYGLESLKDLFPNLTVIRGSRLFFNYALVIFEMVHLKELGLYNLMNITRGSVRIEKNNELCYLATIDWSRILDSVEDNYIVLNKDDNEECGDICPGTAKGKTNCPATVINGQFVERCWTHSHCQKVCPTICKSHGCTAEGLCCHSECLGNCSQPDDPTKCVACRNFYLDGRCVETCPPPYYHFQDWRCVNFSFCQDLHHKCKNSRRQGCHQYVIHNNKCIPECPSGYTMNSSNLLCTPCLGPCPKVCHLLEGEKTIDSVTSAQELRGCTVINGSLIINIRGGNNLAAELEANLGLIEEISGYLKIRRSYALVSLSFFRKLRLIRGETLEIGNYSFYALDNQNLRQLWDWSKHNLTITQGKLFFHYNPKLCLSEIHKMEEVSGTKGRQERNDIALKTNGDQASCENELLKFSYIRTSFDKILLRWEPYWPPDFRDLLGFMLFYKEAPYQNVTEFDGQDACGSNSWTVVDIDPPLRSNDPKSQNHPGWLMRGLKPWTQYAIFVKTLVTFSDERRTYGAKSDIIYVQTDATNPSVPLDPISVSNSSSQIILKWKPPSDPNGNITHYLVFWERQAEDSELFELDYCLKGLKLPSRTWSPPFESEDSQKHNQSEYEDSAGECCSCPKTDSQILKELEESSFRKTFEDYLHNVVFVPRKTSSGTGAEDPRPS
Insulin receptor (Homo sapiens), sequence (P06213 763-1382 limits assumed): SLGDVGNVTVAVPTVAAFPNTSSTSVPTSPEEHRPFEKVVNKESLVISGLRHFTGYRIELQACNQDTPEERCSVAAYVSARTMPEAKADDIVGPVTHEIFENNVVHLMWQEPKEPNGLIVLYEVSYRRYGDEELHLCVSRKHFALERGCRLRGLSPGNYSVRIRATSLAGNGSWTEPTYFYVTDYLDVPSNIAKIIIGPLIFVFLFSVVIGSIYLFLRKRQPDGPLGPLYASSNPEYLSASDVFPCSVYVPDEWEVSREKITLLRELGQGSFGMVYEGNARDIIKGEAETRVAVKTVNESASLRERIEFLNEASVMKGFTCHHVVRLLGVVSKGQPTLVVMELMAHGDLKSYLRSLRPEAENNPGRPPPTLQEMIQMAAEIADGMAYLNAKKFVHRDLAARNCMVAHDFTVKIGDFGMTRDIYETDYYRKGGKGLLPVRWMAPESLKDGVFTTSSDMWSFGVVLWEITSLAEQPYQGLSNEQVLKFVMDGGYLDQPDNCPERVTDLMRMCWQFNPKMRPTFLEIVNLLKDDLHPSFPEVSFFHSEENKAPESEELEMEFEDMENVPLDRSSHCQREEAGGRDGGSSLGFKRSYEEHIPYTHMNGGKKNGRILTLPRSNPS
Mitogen-activated protein kinase 1, sequence (P28482 whole entry): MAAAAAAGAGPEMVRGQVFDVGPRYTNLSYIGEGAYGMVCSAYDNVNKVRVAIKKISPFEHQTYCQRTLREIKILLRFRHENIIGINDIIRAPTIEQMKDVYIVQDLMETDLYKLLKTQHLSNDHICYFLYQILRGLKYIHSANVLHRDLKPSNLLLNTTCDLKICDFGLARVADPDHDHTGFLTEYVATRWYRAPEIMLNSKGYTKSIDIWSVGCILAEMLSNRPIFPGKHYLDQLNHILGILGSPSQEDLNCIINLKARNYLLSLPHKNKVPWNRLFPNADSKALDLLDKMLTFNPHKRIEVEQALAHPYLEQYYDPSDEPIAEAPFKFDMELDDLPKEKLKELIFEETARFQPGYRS

What is called inhibition is the relative decrease from the control value, in per cent. Consider `c1nc(N2CCC3(CCCN3)CC2)c2nc[nH]c2n1`, for which the inhibition amounted to 55% in [1]; 21% in test [2]; 20% in test [3]; 2% in [4]; 26% in [5]; 2% in [6]. Besides, the inhibition in test [7] came to 19%; in [8], 50%; in test [9], 53%; in test [10], 81%; in test [11] it was 85%; in [12], 82%. Further, the inhibition in test [13] is 48%; in test [14], 95%; in the test filed under Homo sapiens, 98%; in test [15], 91%.
As for `c1ccc(C2CCC3(CCN(c4ncnc5[nH]cnc45)CC3)NC2)cc1` (stereo not drawn), the inhibition came to 90% in test [1]; 62% in test [2]; 44% in test [3]; 31% in test [4]; 51% in test [5]; 10% in [6]. The inhibition in [7] was found to be 21%; in test [8], 35%; in test [9], 26%; in test [10], 44%; in test [11] it was 69%; in test [12] it was 33%. Further, the inhibition worked out at 17% in [13], 78% in [14], 96% in the test listed under Homo sapiens and 85% in test [15].
Take `O=S(=O)(c1cccc2cnccc12)N1CCC2(CCCNC2)CC1`: the inhibition in [1] is 24%; in test [2], 9%; in [3] it was 5%; in [4], 6%; in [5] it was 0%; in test [6], 9%. The inhibition was determined as 5% in test [7]; 13% in [8]; 0% in test [9]; 65% in [10]; 8% in test [11]; 15% in test [12]. In addition, the inhibition in test [13] was determined as 8%; in test [14] it was 36%; in the test filed under Homo sapiens, 77%; in test [15], 0%.
As for `c1nc(N2CCC3(CCCCC3)CC2)c2nc[nH]c2n1`, the inhibition came out at 71% in test [1]; 35% in [2]; 21% in test [3]; 8% in test [4]; 20% in test [5]; 6% in test [6]. The inhibition stood at 40% in [7]; 18% in test [8]; 12% in test [9]; 25% in test [10]; 17% in [11]; 5% in [12]. In addition, the inhibition in [13] came to 10%; in [14], 35%; in the test listed under Homo sapiens, 55%; in test [15], 16%.
On to `OC1CCNC2(CCN(c3ncnc4[nH]cnc34)CC2)C1` (racemic), for which the inhibition in test [1] turned out to be 63%; in test [2], 14%; in [3], 39%; in test [4], 0%; in [5] it was 23%; in test [6], 4%. Moreover, the inhibition in test [7] stood at 19%; in test [8] it was 32%; in test [9], 28%; in [10], 44%; in [11], 80%; in test [12] it was 23%. Besides, the inhibition is 8% in test [13], 93% in test [14], 98% in the test filed under Homo sapiens and 94% in test [15].
As for `O=S(=O)(c1cccc2cnccc12)N1CCCC2(CCNCC2)C1`, the inhibition in test [1] was found to be 36%; in test [2] it was 11%; in test [3] it was 9%; in test [4], 4%; in [5] it was 0%; in test [6] it was 2%. In addition, the inhibition in test [7] was 3%; in [8], 2%; in test [9], 0%; in test [10], 13%; in [11], 2%; in test [12], 21%. Also, the inhibition in test [13] worked out at 0%; in test [14], 39%; in the test listed under Homo sapiens it was 83%; in [15], 24%.
Consider `O=S(=O)(c1cccc2cnccc12)N1CCC2(CCCN2)CC1`, for which the inhibition came to 43% in test [1]; 6% in [2]; 11% in test [3]; 0% in test [4]; 9% in [5]; 0% in [6]. The inhibition in test [7] was determined as 20%; in [8] it was 7%; in test [9], 6%; in test [10], 50%; in test [11], 10%; in test [12] it was 81%. In addition, the inhibition in test [13] was determined as 27%; in test [14], 85%; in the test filed under Homo sapiens it was 92%; in [15], 28%.
Regarding `O=S(=O)(c1cccc2cnccc12)N1CCC2(CCC(O)CN2)CC1` (racemic), the inhibition in test [1] was determined as 87%; in test [2] it was 19%; in test [3] it was 23%; in [4] it was 0%; in test [5], 17%; in test [6], 2%. The inhibition in test [7] amounted to 80%; in [8], 8%; in test [9], 17%; in [10] it was 59%; in [11], 0%; in [12], 64%. Moreover, the inhibition in test [13] came out at 19%; in [14], 89%; in the test listed under Homo sapiens, 90%; in [15], 21%.
